In ChEMBL document CHEMBL1765068, “Role of the side chain stereochemistry in the α-glucosidase inhibitory activity of kotalanol, a potent natural α-glucosidase inhibitor” (Bioorg Med Chem, 2011):

Assays:
[1] = target: T1, Sucrase-isomaltase, intestinal (Rattus norvegicus, UniProt P23739); assay: Inhibition of rat small intestinal sucrase after 30 mins
Outline: (§1)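 Enzyme source was rat small-intestinal brush-border membrane vesicles suspended in 0.1 M maleate buffer, pH 6.0. Substrate solutions were maltose 74 mM (maltase), sucrose 74 mM (sucrase) and isomaltose 7.4 mM (isomaltase). Glucose was measured by glucose oxidase. IC50 was read graphically from % inhibition versus log concentration.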

[2] = target: Sucrase-isomaltase, intestinal (Rattus norvegicus) (UniProt P23739); settings: 100 ug/ml
Chain of Sucrase-isomaltase, intestinal (Rattus norvegicus) (P23739 1-1013 limits assumed): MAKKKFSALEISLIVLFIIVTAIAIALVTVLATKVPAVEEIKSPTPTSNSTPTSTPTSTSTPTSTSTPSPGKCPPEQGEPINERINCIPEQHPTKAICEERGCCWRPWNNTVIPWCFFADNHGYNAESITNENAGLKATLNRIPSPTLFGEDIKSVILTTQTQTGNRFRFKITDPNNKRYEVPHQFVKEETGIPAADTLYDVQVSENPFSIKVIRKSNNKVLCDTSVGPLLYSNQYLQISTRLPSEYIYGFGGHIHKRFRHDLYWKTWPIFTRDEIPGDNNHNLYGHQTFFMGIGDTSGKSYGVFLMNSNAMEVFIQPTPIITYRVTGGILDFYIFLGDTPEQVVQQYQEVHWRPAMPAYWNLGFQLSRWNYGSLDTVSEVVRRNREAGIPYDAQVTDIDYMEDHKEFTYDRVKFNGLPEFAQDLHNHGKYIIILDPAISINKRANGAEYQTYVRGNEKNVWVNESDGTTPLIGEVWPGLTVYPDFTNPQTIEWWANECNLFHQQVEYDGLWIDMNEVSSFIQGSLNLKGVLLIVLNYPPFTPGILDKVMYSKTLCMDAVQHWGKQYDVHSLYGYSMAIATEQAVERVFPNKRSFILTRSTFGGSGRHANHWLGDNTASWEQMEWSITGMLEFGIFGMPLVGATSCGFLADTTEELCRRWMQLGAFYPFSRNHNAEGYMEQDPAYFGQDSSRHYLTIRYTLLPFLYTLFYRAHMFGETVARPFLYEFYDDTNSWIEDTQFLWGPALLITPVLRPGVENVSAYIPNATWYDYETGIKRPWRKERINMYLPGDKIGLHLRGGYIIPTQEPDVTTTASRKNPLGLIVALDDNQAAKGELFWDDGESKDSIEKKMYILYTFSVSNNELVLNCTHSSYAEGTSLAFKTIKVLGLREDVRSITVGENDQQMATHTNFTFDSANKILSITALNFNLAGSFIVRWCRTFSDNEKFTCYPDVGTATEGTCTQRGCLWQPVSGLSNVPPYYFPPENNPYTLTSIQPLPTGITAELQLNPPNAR
Chain of Sucrase-isomaltase, intestinal (Rattus norvegicus) (P23739 1014-1841 limits assumed): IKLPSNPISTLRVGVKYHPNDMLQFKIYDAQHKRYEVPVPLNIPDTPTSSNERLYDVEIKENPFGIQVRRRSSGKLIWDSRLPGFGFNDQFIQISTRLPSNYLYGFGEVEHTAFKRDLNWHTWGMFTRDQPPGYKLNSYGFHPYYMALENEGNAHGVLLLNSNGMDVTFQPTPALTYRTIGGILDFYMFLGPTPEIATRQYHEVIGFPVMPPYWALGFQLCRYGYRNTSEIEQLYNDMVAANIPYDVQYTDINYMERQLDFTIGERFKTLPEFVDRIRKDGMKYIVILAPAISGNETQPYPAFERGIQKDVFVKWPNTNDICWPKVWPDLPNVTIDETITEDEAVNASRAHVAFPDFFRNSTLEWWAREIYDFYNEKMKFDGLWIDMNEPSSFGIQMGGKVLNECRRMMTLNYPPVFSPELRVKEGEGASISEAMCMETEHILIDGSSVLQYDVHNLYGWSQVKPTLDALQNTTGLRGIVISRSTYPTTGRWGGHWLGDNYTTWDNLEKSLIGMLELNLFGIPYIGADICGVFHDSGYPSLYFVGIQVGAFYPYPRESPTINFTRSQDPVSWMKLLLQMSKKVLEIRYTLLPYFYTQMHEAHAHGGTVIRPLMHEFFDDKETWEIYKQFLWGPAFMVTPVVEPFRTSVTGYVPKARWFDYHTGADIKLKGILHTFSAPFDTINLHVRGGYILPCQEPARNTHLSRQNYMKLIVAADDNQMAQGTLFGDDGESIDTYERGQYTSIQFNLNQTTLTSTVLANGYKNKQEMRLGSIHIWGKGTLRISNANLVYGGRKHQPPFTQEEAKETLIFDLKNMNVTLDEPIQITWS

[3] = target: Lysosomal alpha-glucosidase (Rattus norvegicus) (UniProt Q6P7A9); settings: 100 ug/ml
Chain of Lysosomal alpha-glucosidase (Rattus norvegicus) (Q6P7A9 whole entry): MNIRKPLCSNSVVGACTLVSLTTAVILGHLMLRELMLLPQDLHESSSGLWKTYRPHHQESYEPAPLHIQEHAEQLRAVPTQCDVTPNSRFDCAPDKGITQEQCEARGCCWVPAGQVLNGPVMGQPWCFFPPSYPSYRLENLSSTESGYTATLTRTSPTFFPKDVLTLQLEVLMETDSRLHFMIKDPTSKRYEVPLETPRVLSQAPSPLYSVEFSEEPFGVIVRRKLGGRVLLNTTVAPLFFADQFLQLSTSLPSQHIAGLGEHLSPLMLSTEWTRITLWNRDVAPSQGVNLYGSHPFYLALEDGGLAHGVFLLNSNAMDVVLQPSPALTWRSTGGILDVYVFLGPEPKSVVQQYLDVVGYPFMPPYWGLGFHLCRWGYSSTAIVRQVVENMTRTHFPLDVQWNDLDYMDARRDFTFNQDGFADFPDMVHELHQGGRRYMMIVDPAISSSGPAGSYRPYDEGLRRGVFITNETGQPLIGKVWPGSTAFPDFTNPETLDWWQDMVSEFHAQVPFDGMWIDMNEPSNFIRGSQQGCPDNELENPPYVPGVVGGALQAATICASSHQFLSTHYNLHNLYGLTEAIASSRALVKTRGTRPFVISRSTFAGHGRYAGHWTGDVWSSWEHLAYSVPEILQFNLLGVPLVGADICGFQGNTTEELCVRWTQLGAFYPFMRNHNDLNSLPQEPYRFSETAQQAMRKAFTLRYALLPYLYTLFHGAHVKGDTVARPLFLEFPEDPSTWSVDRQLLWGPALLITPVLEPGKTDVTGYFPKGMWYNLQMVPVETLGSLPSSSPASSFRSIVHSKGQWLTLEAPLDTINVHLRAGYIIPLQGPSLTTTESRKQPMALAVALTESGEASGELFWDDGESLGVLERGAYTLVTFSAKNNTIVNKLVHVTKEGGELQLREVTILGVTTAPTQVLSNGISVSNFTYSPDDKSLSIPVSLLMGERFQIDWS

[4] = target: T1, Sucrase-isomaltase, intestinal; assay: Inhibition of rat small intestinal isomaltase after 30 mins; outline: as §1
[5] = Inhibition of rat small intestinal maltase after 30 mins

T1 sequence (P23739 1-1013 limits assumed): as the sequence (P23739 1-1013 limits assumed) above
T1 sequence (P23739 1014-1841 limits assumed): as the sequence (P23739 1014-1841 limits assumed) above

Row | IC50 [1] | inhibition [2] | inhibition [3] | IC50 [4] | IC50 [5] | Structure (SMILES)
1 | 23 µM |  |  | 25 µM |  | O=S(=O)([O-])O[C@H]([C@@H](O)[C@@H](O)[C@@H](O)CO)[C@H](O)C[S+]1C[C@@H](O)[C@H](O)[C@H]1CO (stereo not given in full)
2 | > 236 µM | 28% | 32% | 8.5 µM |  | O=S(=O)([O-])O[C@H]([C@@H](O)[C@H](O)[C@@H](O)CO)[C@H](O)C[S+]1C[C@@H](O)[C@H](O)[C@H]1CO (stereo not given in full)
3 |  |  |  |  | 7.2 µM | O=S(=O)([O-])O[C@@H]([C@H](O)[C@H](O)[C@@H](O)CO)[C@H](O)C[S+]1C[C@@H](O)[C@H](O)[C@H]1CO (stereo not given in full) [KOTALANOL]

The remaining lines, values behind:

Row | Structure (SMILES) | IC50 [1] | inhibition [2] | inhibition [3] | IC50 [4] | IC50 [5]
4 | O=S(=O)([O-])O[C@@H]([C@H](O)[C@@H](O)CO)[C@H](O)C[S@+]1C[C@@H](O)[C@H](O)[C@H]1CO [PONKORANOL] | > 100 µM |  |  |  | 
5 | O=S(=O)([O-])O[C@H]([C@@H](O)[C@@H](O)[C@H](O)CO)[C@H](O)C[S+]1C[C@@H](O)[C@H](O)[C@H]1CO (stereo not given in full) | > 236 µM | 8% | 25% | 16 µM | 
6 | O=S(=O)([O-])O[C@H]([C@@H](O)[C@H](O)[C@H](O)CO)[C@H](O)C[S+]1C[C@@H](O)[C@H](O)[C@H]1CO (stereo not given in full) | > 236 µM | 34% | 45% | 9 µM | 
7 | O=S(=O)([O-])OC[C@H](O)C[S@+]1C[C@@H](O)[C@H](O)[C@H]1CO [SALAPRINOL] | 0.29 µM |  |  | 2.6 µM | 
8 | OCC(CO)N[C@H]1C[C@](O)(CO)[C@@H](O)[C@H](O)[C@H]1O [VOGLIBOSE] | 1.2 µM |  |  |  | 
9 | O=S(=O)([O-])O[C@@H](CO)[C@H](O)C[S@+]1C[C@@H](O)[C@H](O)[C@H]1CO [SALACINOL] |  |  |  |  | 5.2 µM
